Assay [1] has as its system HCT-116 (colon cancer). Put plainly: cell viability assay, HCT-116. The assay is classed as cell-based. The following applies: Homo sapiens, HCT-116, read-out: IC50(HCT-116). The method in brief:
(§1)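 Cell viability assays, run on proliferating tumour lines and on quiescent IMR-90 immortalized human fibroblasts, gave IC50 values. Cell preparation and sample handling were automated. The automation protocol changed between the earlier and the later test series.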

The next assay deals with A2058 (melanoma). Kind of assay: proliferative cell growth inhibition assay, A2058. In kind it is cell-based. The following applies: Homo sapiens, A2058, read-out: IC50(cell line) A2058. The method in brief:
as §1

Assay [2] has as its system H522-T1 (nonsmall cell lung cancer). Put plainly: proliferative cell growth inhibition assay, H522-T1. In kind it is cell-based. The following applies: H522-T1, read-out: IC50(cell line) H522-T1. The method in brief:
as §1

For assay [3], the system named is HCT-116 (colon cancer). Put plainly: proliferative cell growth inhibition assay, HCT-116. In kind it is cell-based. The following applies: Homo sapiens, HCT-116, read-out: IC50(cell line) HCT-116. Put shortly:
as §1

The subject of assay [4] is quiescent IMR-90 immortalized human fibroblasts. Kind of assay: IMR-90 cytotoxicity assay. In kind it is cell-based. The following applies: IMR-90, read-out: IC50(cell line) IMR-90. Put shortly: as §1
The test system of assay [5] is wide range of cancer cell lines. The following applies: initially reported; cited from earlier work.

Molecules are shown by their SMILES. Where only a bound is given, the exact number is not on record here.

As to `C=C(C)CC(OC)[C@H](O)C(=O)N[C@@H](OC)[C@@H]1C[C@@H](O)C(C)(C)[C@@H](C[C@H](O)[C@@H](C)[C@H]2Cc3c(C)c(O)cc(O)c3C(=O)O2)O1` (single isomer, unassigned; (+)) [compound 1, (+)-irciniastatin A], the IC50 in the assay with HCT-116 (colon cancer) [1] amounted to 0.2 nM; in the assay with A2058 (melanoma) it was 0.4 nM; in assay [2], 1 nM; with HCT-116 (colon cancer) [3] it was 4 nM; in assay [4], 27 nM. Besides, the “differential activities against cancer cell lines” value in assay [5] is given as over 10000 fold.

These data come from PMC4782725 (The Journal of Organic Chemistry, 2016).
